The list is not random: actives were taken first. Their share in the collection is about 1.9%.
IDE inh = inhibitors of human insulin-degrading enzyme in cells; inhibition, % at 5.59 µM; HEK cells, FAbetaB cleavage, fluorescence polarization; P14735; hit rate 0.41% among 320,000;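 active = percent inhibition above the average of all tested compounds plus 3 SD, set per screening campaign, cut at about 16% in these data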;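 note: IDE supplied by intact live HEK cells; FP after avidin binding of uncleaved biotin substrate so inhibition keeps polarization high; 0% = DMSO wells and 100% = 60 µM reference IDE inhibitor Ii1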
PHOSPHO1 inh = PHOSPHO1 (human) inhibition; hit rate 1.1% among 290,000; inhibition, % at 13.3 µM; AID 1565; recombinant PHOSPHO1, absorbance phosphatase assay; in the data active = inhibition above about 60%
Target sequence (Q8TCT1 whole entry, looked up): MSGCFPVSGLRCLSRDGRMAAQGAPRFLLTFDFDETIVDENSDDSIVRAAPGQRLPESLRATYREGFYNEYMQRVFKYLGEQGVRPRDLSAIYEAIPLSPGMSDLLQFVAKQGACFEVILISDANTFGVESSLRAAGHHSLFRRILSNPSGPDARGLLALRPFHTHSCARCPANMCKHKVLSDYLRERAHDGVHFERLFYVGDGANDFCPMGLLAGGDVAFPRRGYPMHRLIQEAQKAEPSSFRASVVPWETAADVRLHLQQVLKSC
IDE cell activ = activators of human insulin-degrading enzyme in cells; P14735; HEK cells, FAbeta-B cleavage, fluorescence polarization; 0% vehicle, 100% cell-free pure enzyme wells; activation, % at 5.96 µM; hit rate 0.073% among 340,000; AID 493087;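 active = activation above the mean of all tested compounds plus 3 SD, set per screening campaign, cut at about 17% in these data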
UBC13 inh = inhibitors of human UBC13 polyubiquitin chain formation. TR-FRET. inhibition, % at 20 µM. hit rate 0.47% among 330,000. AID 485273. P61088; in the data active = inhibition above about 45%, passing the limit was not always enough
Target sequence (P61088 whole entry, looked up): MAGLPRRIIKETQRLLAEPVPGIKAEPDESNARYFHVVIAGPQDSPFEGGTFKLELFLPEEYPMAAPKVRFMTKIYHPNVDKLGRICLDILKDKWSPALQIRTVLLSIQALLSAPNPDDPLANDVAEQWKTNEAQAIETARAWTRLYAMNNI
proCasp3 act = activators of human procaspase-3; hit rate 0.11% among 330,000; P42574; recombinant procaspase-3 D3A, Ac-DEVD-pNA absorbance 405 nm; activation, % at 8.5 µM; AID 463141;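 active = activation above the mean of all tested compounds plus 3 SD, cut at about 21% in these data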;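 note: 0% = DMSO alone and 100% = DMSO wells spiked with extra 5 µM PC-3 D3A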
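Test system: Procaspase-3 D3A mutant, all three cleavage aspartates alanine | Dosing: Single dose, 8.5 µM nominal compound, 0.8% DMSO | Schedule: 1 h preincubation, 2 h reaction | Technique: 405 nm absorbance of p-nitroaniline, reads at 0 and 120 min | Repeats: One well per compound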
procasp7 counter = counter-screen for procaspase-3 activators: activators of human procaspase-7. recombinant procaspase-7, Ac-DEVD-pNA absorbance 405 nm; D23A/D198A/D206A triple mutant, cannot self-cleave; scale: DMSO 0, 5 µM enzyme 100. hit rate 0.093% among 330,000. activation, % at 8.5 µM;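 active = percent activation above the screen-wide mean plus 3 SD, cut at about 25% in these data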
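Material: Procaspase-7 triple mutant (PC-7 D3A) | Quantity: 2 µM procaspase-7 mutant as dispensed | Reagent: DEVD-pNA substrate | Times: 1 h preincubation, 2 h reaction | Technique: 405 nm absorbance of p-nitroaniline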
IDE inh confirm = cellular human IDE inhibition, confirmation | AID 435028 | inhibition, % at 5.59 µM | hit rate 51% among 1,200 | HEK cells, FAbetaB cleavage, fluorescence polarization | shares compounds with IDE inh;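 active = mean inhibition across triplicate wells above the cutoff set by the earlier primary insulin-degrading enzyme screen, cut at about 16% in these data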;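 note: 0% = DMSO wells and 100% = 60 µM reference IDE inhibitor Ii1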
HEK cytotox = counter-screen for IDE inhibitors: cytotoxicity in HEK cells | shares compounds with IDE inh | HEK293 cytotoxicity, ATP luminescence | inhibition, % at 5.59 µM | hit rate 28% among 1,200 | AID 449730; in the data active = inhibition above about 22%;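 note: 0% = vehicle wells and 100% = reference cytotoxic drug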
PC3 dual counter = counter-screen: procaspase-3 (human) activation. activation, % at 8.5 µM. AID 493114. recombinant PC-3 D3A, Ac-DEVD-pNA absorbance 405 nm; aspartates 9, 28, 175 changed to alanine; 100% = enzyme control. 290 tested, under 10 active. shares compounds with procasp7 counter;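 active = mean percent activation across triplicates above a set limit taken from the earlier primary procaspase-3 screen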;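 note: 0% = DMSO wells and 100% = DMSO wells with 5 µM added PC-3 D3A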
PC7 dual conf = confirmation of dual procaspase activators: human procaspase-7 activation; shares compounds with procasp7 counter; recombinant procaspase-7, Ac-DEVD-pNA absorbance 405 nm; D23A/D198A/D206A mutant that cannot self-cleave; activation, % at 8.5 µM; 290 tested, under 10 active; AID 493115;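 active = mean activation above a set limit carried over from the earlier primary screen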;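 note: 0% = DMSO only and 100% = DMSO with added 5 µM PC-7 enzyme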
Casp3 counter = caspase-3 inhibition (UBC13 counter-screen); shares compounds with UBC13 inh; Recombinant caspase-3, Caspase-Glo 3/7 luminescence, 60 min; inhibition, % at 20 µM; hit rate 4% among 1,400; AID 488856;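 active = mean inhibition across replicates above about 26%, limit read from the data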;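 note: plate controls were DMSO with caspase-3 for no effect and DMSO wells lacking enzyme for full effect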
UBC13 conf = human UBC13 polyubiquitin inhibition, confirmed; shares compounds with UBC13 inh; UBC13 polyubiquitination, TR-FRET, biochemical; inhibition, % at 10 µM; hit rate 68% among 1,400; AID 488859; in the data active = inhibition above about 45%
An asterisk follows results filed as active; nt = no result shown.

SMILES	IDE inh	PHOSPHO1 inh	IDE cell activ	UBC13 inh	proCasp3 act	procasp7 counter	Casp3 counter	UBC13 conf	others
O=P(Oc1ccc(-c2ccccc2)cc1)(N1CC1)N1CC1	nt	nt	2	nt	nt	nt	nt	nt
C[C@]12CCC3C(CC[C@H]4C[C@@H](O)CC[C@]34C)C1CC[C@@H]2OC(=O)[C@H](N)CCCCN (stereo not given in full)	1	nt	3	105*	2	0	2	106*
O=C1C(Cc2cnc[nH]2)NC(=S)N1c1ccccc1 (stereo not given)	nt	40	3	86*	nt	nt	2	104*
CN(C)N=O	6	nt	4	-1	15	11	nt	nt
C/C(=N\N1CCCCC1c1cccnc1)c1c(O)n(C2CCCCC2)c(=S)[nH]c1=O (stereo not given)	29*	-12	-32	-12	-4	-10	nt	nt	IDE inh confirm=14;HEK cytotox=15
Clc1ccc(C(c2ccc(Cl)cc2)n2cc[n+](CC(OCc3ccc(Cl)cc3Cl)c3ccc(Cl)cc3Cl)c2)cc1 (stereo not given)	-5	nt	19*	104*	-6	-2	-3	106*
CCCCCn1c(=O)c(C(=O)Nc2ccccc2S(N)(=O)=O)c(O)c2ccccc21	4	31	3	8	1	6	nt	nt
Cc1ccc2c(c1)C1CN(C)CCC1N2C(=O)CCCN1C(=O)c2cccc3cccc(c23)C1=O (stereo not given)	-3	-4	5	89*	6	4	-2	101*
CCCCn1c(=O)c(C(=O)Nc2ccccc2S(N)(=O)=O)c(O)c2ccccc21	4	-42	-2	53*	4	4	-2	15
CC(=O)C1CCC2C3CCC4CC(O)CCC4(C)C3CCC12C (stereo not given)	0	nt	6	18	4	1	nt	nt
COC1C(O)C(C)OC(OC2CCC3(C)C(CCC4C3C(O)CC3(C)C(C5=CC(=O)OC5)CCC43O)C2)C1O (stereo not given)	nt	nt	4	nt	nt	nt	nt	nt
CN1/C(=C\C=C2C(=O)NC(=O)NC2=O)C(C)(C)c2ccccc21	57*	7	-65	-133	-17	-42	nt	nt	IDE inh confirm=70*;HEK cytotox=12
CC(C)=CCN1CC[C@@]2(C)c3cc(O)ccc3C[C@@H]1C2C (stereo not given in full)	-1	nt	4	-1	5	-9	nt	nt
Cc1ccc2c(c1)C1CN(C)CCC1N2C(=O)c1cccnc1Cl (stereo not given)	4	33	1	12	5	3	nt	nt
CC(C)CNC(=O)c1c(N)n(Cc2ccc3c(c2)OCO3)c2nc3ccccc3nc12	5	-4	2	16	-5	71*	nt	nt	PC3 dual counter=-29;PC7 dual conf=-34
NC(N)=N/N=C/c1ccc(N(c2ccccc2)c2ccccc2)cc1	-8	20	4	107*	-4	-14	-6	119*
COc1ccc(/C=N\N=C(N)N)cc1	-3	-5	-3	3	-11	-4	nt	nt
